Data taken from ChEMBL document CHEMBL1671767, “Fusidic acid resistance determinants in Staphylococcus aureus clinical isolates” (2010).
Values after ≈ are worked out from the molar mass of the structure shown.

How the values were obtained:
Format in all cases: functional
Staphylococcus aureus [1] = assay: Antibacterial activity against Staphylococcus aureus harboring L461S mutation in domain 3 of EF-G encoded by fusA gene after 16 to 20 hrs by CLSI agar dilution method
Summary of the method: (§1)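 Clinical isolates collected at a Taiwanese teaching hospital, 2002–2007. Inoculum was made by direct colony suspension to 0.5 McFarland. 10^4 CFU/spot was applied by Steers replicator onto Mueller-Hinton agar containing fusidic acid at 0.03 to 128 μg/ml. Plates were incubated at 33 to 35°C for 16–20 h. S. aureus ATCC 29213 served as control. Resistance breakpoint was 2 μg/ml.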

Staphylococcus aureus [2] = assay: Antibacterial activity against fusidic acid-resistant Staphylococcus aureus harboring H457Q and L461F mutations in domain 3 of EF-G encoded by fusA gene after 16 to 20 hrs by CLSI agar dilution method; summary of the method: as §1
Staphylococcus aureus [3] = assay: Antibacterial activity against methicillin-susceptible Staphylococcus aureus harboring P478S mutation in domain 3 of EF-G encoded by fusA gene after 16 to 20 hrs by CLSI agar dilution method; summary of the method: as §1
Staphylococcus aureus [4] = assay: Antibacterial activity against Staphylococcus aureus harboring P406L mutation in domain 3 of EF-G encoded by fusA gene after 16 to 20 hrs by CLSI agar dilution method; summary of the method: as §1
Staphylococcus aureus [5] = assay: Antibacterial activity against methicillin-susceptible Staphylococcus aureus harboring M651I mutation in domain 5 of EF-G encoded by fusA gene after 16 to 20 hrs by CLSI agar dilution method
Summary of the method: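 Agar dilution per CLSI on Mueller-Hinton agar, fusidic acid 0.03 to 128 μg/ml. Inoculum from direct colony suspension adjusted to 0.5 McFarland, 104 CFU/spot applied by Steers replicator. Plates incubated 33 to 35°C for 16 to 20 h. S. aureus ATCC 29213 as control strain; resistance breakpoint 2 μg/ml.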

Staphylococcus aureus [6] = assay: Antibacterial activity against fusidic acid-resistant Staphylococcus aureus harboring E444V and L461F mutations in domain 3 of EF-G encoded by fusA gene after 16 to 20 hrs by CLSI agar dilution method; summary of the method: as §1
Staphylococcus aureus [7] = assay: Antibacterial activity against fusidic acid-resistant Staphylococcus aureus harboring L461K mutation in domain 3 of EF-G encoded by fusA gene after 16 to 20 hrs by CLSI agar dilution method; summary of the method: as §1
Staphylococcus aureus [8] = assay: Antibacterial activity against fusidic acid-resistant Staphylococcus aureus harboring E444K mutation in domain 3 of EF-G encoded by fusA gene after 16 to 20 hrs by CLSI agar dilution method; summary of the method: as §1
Staphylococcus aureus [9] = assay: Antibacterial activity against fusidic acid-resistant Staphylococcus aureus harboring M16I in domain 1 and H457Y mutation in domain 3 of EF-G encoded by fusA gene after 16 to 20 hrs by CLSI agar dilution method; summary of the method: as §1
Staphylococcus aureus [10] = assay: Antibacterial activity against fusidic acid-resistant Staphylococcus aureus harboring H457Y mutation in domain 3 of EF-G encoded by fusA gene after 16 to 20 hrs by CLSI agar dilution method; summary of the method: as §1
Staphylococcus aureus [11] = assay: Antibacterial activity against fusidic acid-resistant methicillin-susceptible Staphylococcus aureus harboring P404L mutation in domain 3 of EF-G encoded by fusA gene after 16 to 20 hrs by CLSI agar dilution method; summary of the method: as §1
Staphylococcus aureus [12] = assay: Antibacterial activity against fusidic acid-resistant, methicillin-susceptible Staphylococcus aureus after 16 to 20 hrs by CLSI agar dilution method
Summary of the method: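 Clinical isolates from a Taiwan teaching hospital, 2002–2007. CLSI agar dilution: colonies suspended directly to 0.5 McFarland, and 10^4 CFU/spot applied by Steers replicator to Mueller-Hinton agar containing fusidic acid at 0.03 to 128 μg/ml. Plates incubated 16 to 20 h at 33 to 35°C. S. aureus ATCC 29213 used as control; resistance breakpoint 2 μg/ml.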

Staphylococcus aureus [13] = assay: Antibacterial activity against fusidic acid-resistant Staphylococcus aureus harboring A71V in domain 1 and P404L mutation in domain 3 of EF-G encoded by fusA gene after 16 to 20 hrs by CLSI agar dilution method; summary of the method: as §1
Staphylococcus aureus [14] = assay: Antibacterial activity against fusidic acid-resistant Staphylococcus aureus harboring H457Q mutation in domain 3 of EF-G encoded by fusA gene after 16 to 20 hrs by CLSI agar dilution method; summary of the method: as §1
Staphylococcus aureus [15] = assay: Antibacterial activity against fusidic acid-resistant Staphylococcus aureus harboring A67T in domain 1 and H457Y mutation in domain 3 of EF-G encoded by fusA gene after 16 to 20 hrs by CLSI agar dilution method; summary of the method: as §1
Staphylococcus aureus [16] = assay: Antibacterial activity against fusidic acid-resistant Staphylococcus aureus harboring H457Q and L461K mutations in domain 3 of EF-G encoded by fusA gene after 16 to 20 hrs by CLSI agar dilution method; summary of the method: as §1
Staphylococcus aureus [17] = assay: Antibacterial activity against Staphylococcus aureus harboring M453I mutation in domain 3 of EF-G encoded by fusA gene after 16 to 20 hrs by CLSI agar dilution method; summary of the method: as §1
Staphylococcus aureus [18] = assay: Antibacterial activity against fusidic acid-resistant, methicillin-resistant Staphylococcus aureus after 16 to 20 hrs by CLSI agar dilution method; summary of the method: as §1
Staphylococcus aureus [19] = assay: Antibacterial activity against fusidic acid-resistant Staphylococcus aureus harboring R76C in domain 1 and H457Y mutation in domain 3 of EF-G encoded by fusA gene after 16 to 20 hrs by CLSI agar dilution method; summary of the method: as §1
Staphylococcus aureus [20] = assay: Antibacterial activity against fusidic acid-resistant methicillin-resistant Staphylococcus aureus harboring P404L mutation in domain 3 of EF-G encoded by fusA gene after 16 to 20 hrs by CLSI agar dilution method; summary of the method: as §1
Staphylococcus aureus [21] = assay: Antibacterial activity against Staphylococcus aureus harboring G451V mutation in domain 3 of EF-G encoded by fusA gene after 16 to 20 hrs by CLSI agar dilution method; summary of the method: as §1
Staphylococcus aureus [22] = assay: Antibacterial activity against fusidic acid-resistant Staphylococcus aureus harboring A376V in domain 2 and L456F mutation in domain 3 of EF-G encoded by fusA gene after 16 to 20 hrs by CLSI agar dilution method; summary of the method: as §1
Staphylococcus aureus [23] = assay: Antibacterial activity against fusidic acid-resistant Staphylococcus aureus harboring A70V in domain 1 and H457Y mutation in domain 3 of EF-G encoded by fusA gene after 16 to 20 hrs by CLSI agar dilution method; summary of the method: as §1
Staphylococcus aureus [24] = assay: Antibacterial activity against Staphylococcus aureus harboring […] and C473S mutations in domain 3 of EF-G encoded by fusA gene after 16 to 20 hrs by CLSI agar dilution method; summary of the method: as §1

`CC(=O)O[C@H]1C[C@@]2(C)[C@@H](C[C@@H](O)[C@H]3[C@@]4(C)CC[C@@H](O)[C@@H](C)[C@@H]4CC[C@@]32C)/C1=C(\CCC=C(C)C)C(=O)O` [FUSIDIC ACID] was tested, and the MIC (Staphylococcus aureus [1]) was 4 µg/mL (≈ 7.74 µM), the MIC (Staphylococcus aureus [2]) was 128 µg/mL (≈ 248 µM) and the MIC (Staphylococcus aureus [3]) was 8 µg/mL (≈ 15.5 µM). For the same compound, the MIC (Staphylococcus aureus [4]) was 16 µg/mL (≈ 31 µM), the MIC (Staphylococcus aureus [5]) was 2 µg/mL (≈ 3.87 µM) and the MIC (Staphylococcus aureus [6]) was 32 µg/mL (≈ 61.9 µM). It also gave an MIC (Staphylococcus aureus [7]) of over 128 µg/mL, an MIC (Staphylococcus aureus [8]) of 16 µg/mL (≈ 31 µM) and an MIC (Staphylococcus aureus [9]) of 16 µg/mL (≈ 31 µM). The MIC (Staphylococcus aureus [10]) was 128 µg/mL (≈ 248 µM), the MIC (Staphylococcus aureus [11]) was 16 µg/mL (≈ 31 µM) and the MIC50 (Staphylococcus aureus [12]) was 8 µg/mL (≈ 15.5 µM). It also gave an MIC90 (Staphylococcus aureus [12]) of 16 µg/mL (≈ 31 µM), an MIC (Staphylococcus aureus [13]) of 8 µg/mL (≈ 15.5 µM) and an MIC (Staphylococcus aureus [14]) of 8 µg/mL (≈ 15.5 µM). It also gave an MIC (Staphylococcus aureus [15]) of 128 µg/mL (≈ 248 µM), an MIC (Staphylococcus aureus [16]) of over 128 µg/mL and an MIC (Staphylococcus aureus [17]) of 8 µg/mL (≈ 15.5 µM). It also gave an MIC50 (Staphylococcus aureus [18]) of 32 µg/mL (≈ 61.9 µM), an MIC90 (Staphylococcus aureus [18]) of over 128 µg/mL and an MIC (Staphylococcus aureus [19]) of over 128 µg/mL. For the same compound, the MIC (Staphylococcus aureus [20]) was 8 µg/mL (≈ 15.5 µM), the MIC (Staphylococcus aureus [21]) was 8 µg/mL (≈ 15.5 µM) and the MIC (Staphylococcus aureus [22]) was 32 µg/mL (≈ 61.9 µM). It also gave an MIC (Staphylococcus aureus [23]) of over 128 µg/mL and an MIC (Staphylococcus aureus [24]) of over 128 µg/mL.
